This is a sample that favours compounds with a hit; in the whole collection about 2% have one here.
SIAE primary: inhibitors of human sialic acid acetylesterase SIAE | inhibition, % at 9.66 µM | 0.69% of 370,000 active | Q9HAT2 | SIAE FP-Rh probe binding, fluorescence polarization;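 active means inhibition above a cutoff: mean of compounds within the control limits plus 3 SD of those, cut at about 17% in these data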;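 further: 0% = plate median of compound wells and 100% = probe without SIAE protein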
TCR CD3 inh: human TCR-CD3 binding inhibition; TAMRA-labeled TCR probe fluorescence, biochemical; inhibition, % at 9.4 µM; 0.37% of 360,000 active;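 further: recombinant mutant TCR 2C K166C tagged with TAMRA read by polarization; 0% = receptor in buffer alone and 100% = receptor with positive control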
TDP2 absorb: TDP2 (human) inhibition, absorbance primary screen; recombinant TDP2, T5PNP hydrolysis, p-nitrophenol absorbance 415 nm; 0.34% of 370,000 active; inhibition, % at 12.8 µM;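 active means inhibition above the mean of all tested compounds plus 3 SD, set per campaign, cut at about 25% in these data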;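 further: 0% = DMSO with enzyme and 100% = buffer with substrate but no TDP2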
Target sequence (O95551 whole entry, looked up): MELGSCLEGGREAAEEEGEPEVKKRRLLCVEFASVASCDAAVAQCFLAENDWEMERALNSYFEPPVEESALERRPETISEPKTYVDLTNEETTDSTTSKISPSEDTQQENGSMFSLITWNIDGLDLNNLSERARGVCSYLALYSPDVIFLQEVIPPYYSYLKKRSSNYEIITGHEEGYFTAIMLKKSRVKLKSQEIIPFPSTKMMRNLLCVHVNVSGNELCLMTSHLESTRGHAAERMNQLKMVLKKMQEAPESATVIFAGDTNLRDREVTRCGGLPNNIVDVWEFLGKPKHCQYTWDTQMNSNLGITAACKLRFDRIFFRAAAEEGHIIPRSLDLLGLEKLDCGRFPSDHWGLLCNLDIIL
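Read-out basis: percent inhibition. System: recombinant human TDP2. Buffer or medium: Mg2+-containing Tris-HCl buffer, pH 7.5. Repeats: single replicate. Timing: reaction 2 h, 37 °C. Benchmarks: high control without enzyme, low control DMSO plus TDP2. Probe or stimulus: 5 mM T5PNP. Doses: 12.8 µM only. Measured by: epi absorbance of p-nitrophenol freed from T5PNP by hydrolysis.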
ABHD4 inh: ABHD4 (mouse) inhibition, primary FP screen | Q8VD66 | purified mABHD4, FP-Rh probe fluorescence polarization | inhibition, % at 8.92 µM | 0.54% of 370,000 active;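 active means inhibition exceeding the mean over every tested compound plus 3 SD, cut at about 30% in these data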;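 further: 0% = plate median of compound wells and 100% = S159A mutant with DMSO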
Target sequence (Q8VD66 whole entry, looked up): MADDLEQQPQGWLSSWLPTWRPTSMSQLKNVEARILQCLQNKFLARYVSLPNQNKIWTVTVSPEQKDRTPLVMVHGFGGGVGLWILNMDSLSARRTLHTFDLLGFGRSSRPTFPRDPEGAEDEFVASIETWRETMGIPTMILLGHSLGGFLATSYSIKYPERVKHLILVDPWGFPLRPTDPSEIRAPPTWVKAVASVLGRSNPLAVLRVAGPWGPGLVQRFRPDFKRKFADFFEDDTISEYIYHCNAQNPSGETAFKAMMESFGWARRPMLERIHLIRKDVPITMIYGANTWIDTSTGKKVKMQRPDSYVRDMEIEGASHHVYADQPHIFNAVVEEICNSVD
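Assay system: mouse ABHD4 enzyme, wild type / Also added: fluorescent activity-based probe FP-Rh / Doses: single nominal dose of 8.92 µM, 0.89% DMSO final / Timing: 45 min compound pre-incubation plus 60 min probe step, 25 °C / Signal: FP readout, ex 525 nm / em 598 nm / Control set: S159A mutant/DMSO as 100%, compound-well median as 0%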
HTRA1 inh: HTRA1 (human) protease inhibition; Q92743; recombinant HTRA1, FP-rhodamine activity-based probe, fluorescence polarization; inhibition, % at 5.96 µM; 0.5% of 340,000 active; AID 504803; in the data active means inhibition above about 36%;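 further: 0% = enzyme with DMSO and 100% = wells lacking enzyme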
PAD4 inh: blocks human protein arginine deiminase 4. 0.41% of 330,000 active. AID 485272. Q9UM07. recombinant PAD4, RCA probe fluorescence polarization. inhibition, % at 6.36 µM;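 active means percent inhibition above a cutoff equal to the mean of all tested compounds plus 3 SD, cut at about 15% in these data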;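 further: 0% = PAD4 with RCA probe and DMSO and 100% = probe without PAD4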
BSA probe FL: interferes with TAMRA-BSA probe, flagging TCR-CD3 hits | shares compounds with TCR CD3 inh | TAMRA-labeled BSA probe fluorescence counterscreen | inhibition, % at 9.4 µM | 10% of 1,200 active | AID 652035; in the data active means inhibition above about 23%;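 further: 0% = buffer low control and 100% = reference high control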
TCR-CD3 conf: confirmation of human TCR-CD3 interaction inhibitors; shares compounds with TCR CD3 inh; TAMRA-labeled TCR probe fluorescence binding assay; inhibition, % at 9.4 µM; 48% of 1,200 active; AID 652036
Numbers without * were called inactive; x = no result shown. Unless noted, no stated cut-off is given here; in the data, active means inhibition above about 19%; inactive means the rest.

SMILES | SIAE primary | TCR CD3 inh | TDP2 absorb | ABHD4 inh | HTRA1 inh | PAD4 inh | BSA probe FL | TCR-CD3 conf
COc1ccccc1NS(=O)(=O)c1cc(C(=O)NCCCN2CCCC2=O)ccc1C | -1 | 1 | 10 | 2 | 3 | x | x | x
COC(=O)c1c(C)oc2ccc(N(C(C)=O)S(=O)(=O)c3ccccc3)cc12 | 4 | -8 | -5 | 4 | -6 | 1 | x | x
CCNc1nc(NC(C)C)nc(N(C#N)CC(=O)OC)n1 | 5 | 22* | 3 | -8 | 3 | -5 | 4 | 4
Cc1ccc(C(=O)/C=C/NNC(=O)c2ccccc2O)cc1 | 4 | 19* | -1 | 10 | 8 | -5 | -11 | 12
O=C(NC1CCCCCC1)C1CCN(S(=O)(=O)c2c(Cl)cccc2Cl)CC1 | 13 | 1 | 4 | 2 | 0 | -5 | x | x
COc1ccc(C2=NOC(C)(c3nnc(-c4ccc(Cl)cc4)o3)C2)cc1 (centres undefined) | 5 | 34* | 9 | -7 | -15 | 4 | 0 | 0
CCOc1ccc(S(=O)(=O)NCC(=O)NC2CCCCC2)cc1 | 9 | 0 | 2 | -7 | 5 | -4 | x | x
C[C@H](CO)N1C[C@H](C)[C@@H](CN(C)S(=O)(=O)c2ccccc2)Oc2ccc(NC(=O)Nc3ccc(C(F)(F)F)cc3)cc2C1=O | -177 | 28* | -2 | -87 | -118 | -6 | 6 | 9
O=C(N/N=C/c1cc([N+](=O)[O-])cc([N+](=O)[O-])c1O)/C(=C\c1cccs1)NC(=O)c1ccccc1 | 3 | 47* | -3 | 29 | 23 | -5 | -2 | 45*
CC(Cl)=CCn1c(NCCc2ccccc2)nc2c1c(=O)n(C)c(=O)n2C | 9 | 4 | 3 | -3 | x | x | x | x
O=C(NNC(=O)C1COc2ccccc2O1)c1ccccc1O (centres undefined) | 7 | 29* | 2 | 6 | 21 | x | -12 | 25*
Cc1[nH]c(C)c(S(=O)(=O)NCc2ccc(F)cc2)c1C(=O)N1CCCCC1 | -3 | 5 | 0 | -1 | -6 | 1 | x | x
COc1cccc(CN(C)C(=O)Cc2ccc(OC)c(S(=O)(=O)N3CCOCC3)c2)c1 | -2 | -5 | -6 | -5 | 7 | 1 | x | x
O=c1ccc2cc3c([nH]c4ccc(Br)cc43)oc-2c1O | 64* | 38* | 3 | 60* | 62* | -15 | -36 | 14
O=C(NC(=O)c1ccccc1F)OCc1ccc(Cl)cc1Cl | -1 | 28* | -4 | -18 | -6 | -2 | -1 | 3
CN(Cc1cccc(C(F)(F)F)c1)C(=O)C1CCC(=O)N(CC2CCCCC2)C1 (centres undefined) | 0 | 1 | 1 | 6 | 2 | 0 | x | x
CN(C)c1ccccc1-c1cc(NC=O)c2ncc(-c3cccc(C(F)(F)F)c3)n2c1 | 31* | 37* | 14 | 73* | x | x | 9 | 12
Nc1nc(C(c2ccccc2)c2ccccc2)cs1 | -8 | 4 | -13 | -14 | 0 | -3 | x | x
Cc1cc2cc(CNC(=O)c3cccc([N+](=O)[O-])c3)ccc2n1C | 5 | 26* | -8 | 27 | 0 | -2 | 3 | 4
O=C(N/N=C/c1c(Cl)nc2ccccn2c1=O)c1cccnc1 | -2 | 29* | -8 | 13 | 7 | -2 | -6 | 6
COc1ccc(NC(=O)CCN(c2ccc(OC)cc2)S(=O)(=O)c2ccc(C)c(C)c2)cc1 | 5 | 6 | -2 | -7 | -23 | x | x | x
COc1ccc(NC(=O)c2[nH]c(C)c(C(C)=O)c2C)cc1 | 4 | 0 | -12 | 2 | 4 | 5 | x | x
O=C(NNC(=O)OCc1ccccc1)OCc1ccccc1 | 13 | 111* | 5 | 9 | 3 | x | -8 | -3
Nc1ccc2cc3ccccc3cc2c1 | 2 | 8 | -8 | 23 | 25 | x | x | x
O=C(N/N=C/c1cc(Cl)cc([N+](=O)[O-])c1O)c1cccc(S(=O)(=O)N2CCOCC2)c1 | 12 | 41* | -3 | 23 | -3 | x | -15 | 58*
SMILES | SIAE primary | TCR CD3 inh | TDP2 absorb | ABHD4 inh | HTRA1 inh | PAD4 inh | BSA probe FL | TCR-CD3 conf
COc1ccc(CCNC(=O)Cn2c(=O)n(-c3ccc(C)c(F)c3)c(=O)c3sccc32)cc1OC | 3 | 9 | -1 | -2 | 2 | 5 | x | x
O=C1CN(C(=O)NCC(=O)N[C@@H](Cc2ccccc2)C(=O)O)c2ccccc2N1 | 2 | 5 | -3 | 5 | -2 | -3 | x | x
Oc1ccc(-c2cn3ccccc3n2)cc1O | -4 | 19 | -3 | 21 | 12 | 0 | x | x
COc1ccc(C(=O)C=CNNC(=O)c2ccc(Cl)cc2)cc1 | 5 | 22* | 2 | -2 | 31 | -6 | -3 | 24*
Cc1cc(NS(=O)(=O)c2ccc(NC(=S)NC(=O)c3cccnc3)cc2)no1 | -2 | 46* | -6 | -7 | 8 | 3 | 2 | 2
Cc1cc2cc(CNC(=O)c3ccc(Br)o3)ccc2n1C | -3 | 22* | 7 | -7 | -1 | 9 | 6 | 7
Cc1ccc(C(=O)NCC(c2ccco2)N2CCc3ccccc32)cc1C (centres undefined) | -1 | -2 | -8 | -1 | -16 | -7 | x | x
C[C@@H](NC(=O)[C@@H]1CCCN1C(=O)[C@@H]1CCCN1C(=O)c1cccc2ccccc12)c1ccccc1 | 2 | 0 | -8 | -12 | x | x | x | x
N#CCC(=O)Nc1ccc(C(=O)OC(C(=O)Nc2cc(C(F)(F)F)ccc2Cl)c2ccccc2)cc1 (centres undefined) | -97 | 47* | -13 | -70 | -87 | 1 | 19 | 34*
O=C(CC1C(=O)NCCN1Cc1cccc(F)c1)NCCCCCN1CCOCC1 (centres undefined) | 10 | 20* | 17 | 7 | 6 | 0 | 1 | -1
O=C(CSc1nc2cc(Cl)ccc2c(=O)n1Cc1ccco1)Nc1ccc(S(=O)(=O)N2CCOCC2)cc1 | -47 | 20* | 10 | -55 | -27 | -7 | 13 | 26*
COC(=O)c1cc(O)c(O)c(O)c1 | 8 | 22* | -3 | 12 | 13 | 5 | -1 | 20*
CCC(CC)C(C(=O)NCc1ccccc1)N1CCN(c2cccc(C)c2C)CC1 (centres undefined) | 3 | 31* | -4 | -5 | x | x | -1 | -1
O=C(CSc1nnc(-c2cccnc2)o1)c1cc2ccccc2oc1=O | -2 | 2 | 2 | 5 | -1 | 1 | x | x
N#C/C(=C\c1ccc(O)c(O)c1)C(=O)c1ccc(O)c(O)c1 | 11 | 23* | 1 | 24 | 34 | 0 | 12 | 72*
Cc1ccc(NC(=O)Cn2nnc(-c3ccccc3F)n2)c(C)c1 | 3 | x | 9 | -3 | x | x | x | x
O=C(O)Cc1sc(Nc2ccccc2)nc1-c1cccs1 | -55 | -69 | 2 | -83 | -25 | -20 | x | x

From PubChem
